Compound activity as filed in PubChem.
IL1B NFkB inh = blocks IL-1B driven NFkB nuclear translocation in HUVEC cells. HUVEC IL-1B NFkB p65 nuclear translocation imaging. inhibition, % at 2 µM. actives 0.43% (n = 94,000);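 active means inhibition above about 30% together with a positive call from visual inspection of the well image, limit read from the data; inconclusive means inhibition above a set limit but visual check negative; inactive means inhibition not above a set limit, visual check negative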;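 further: nuclear over cytoplasmic p65 intensity ratio measured by imaging; 0% = IL-1B stimulated DMSO wells and 100% = unstimulated DMSO wells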
Measles CPE = protection of cells from measles virus | actives 1.5% (n = 140,000) | protection (pct of control), % at 4 µM | Measles virus-infected cells, CPE protection, absorbance; in the data active means protection mostly above about 24%, no sharp cut-off; inactive means mostly below about 26%
FAK inh = blocks human focal adhesion kinase activity; Q05397; biochemical FAK kinase activity assay; inhibition, %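 (tested at 7 µM)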; actives 0.84% (n = 97,000); AID 727; in the data active means inhibition above about 19%;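 further: 0% = DMSO and 100% = reference compound high control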
HIV Rev-RRE inh = inhibitors of HIV-1 Rev-RRE RNA interaction; inhibition, % at 8 µM; P05866; actives 0.79% (n = 97,000); Rev peptide-RRE RNA binding, FRET;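 active means inhibition above the screen-wide mean plus 3 SD, cut at about 35% in these data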;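 further: 0% = median DMSO wells and 100% = median Neomycin B control wells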
Target sequence (P05866 whole entry, looked up): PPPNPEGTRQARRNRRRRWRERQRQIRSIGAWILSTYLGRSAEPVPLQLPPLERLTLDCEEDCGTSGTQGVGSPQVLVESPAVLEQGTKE
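Assay system: Labelled RRE RNA duplex and labelled Rev peptide | Times: 5 min preincubation and 15 min binding, 25 °C | Detection: FRET, ex 480 nm, em 540 and 671 nm | Evaluation: % inhibition of FRET ratio versus controls | Benchmarks: DMSO wells as 0% and neomycin B wells as 100% inhibition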
NFkB transloc pot = enhances IL-1B driven NFkB nuclear translocation. HUVEC IL-1B NFkB p65 nuclear translocation imaging. activation, % at 2 µM. actives 0.3% (n = 94,000). AID 819;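 active means activation above 40%, about the mean plus 3 SD, also judged a hit on visual image review; inconclusive means activation above 40% but not a hit on visual review; inactive means activation not above 40% and no visual hit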;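 further: percent activation is computed from the nuclear over cytoplasmic p65 intensity ratio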
IL1B cytotox = toxic to HUVEC cells under IL-1B stimulation; HUVEC cell count loss, Hoechst imaging, IL-1B stimulated; cell count reduction, % at 2 µM; actives 0.41% (n = 94,000); AID 845;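 active means cell count reduction more than 3 SD above the screen-wide mean, cut at about 70% in these data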;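 further: normalized per plate to untreated control cells as the no-loss baseline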
* = called active by the depositor; ? = inconclusive; . = no result shown; ! = not confirmed by another sample; [ ] = remark or other dose. Shown are actives, neighbours in structure and some others; about 3.3% of the full set was active somewhere.

SMILES | IL1B NFkB inh | Measles CPE | FAK inh | HIV Rev-RRE inh | NFkB transloc pot | IL1B cytotox
CCOC(=O)CSc1n[nH]c(NC(=O)c2ccc(F)cc2)n1 | 2 | 11 | -6 | 2 | -2 | -18
COCCNC(=S)N/N=C(\C)c1cccc([N+](=O)[O-])c1 | . | 8 | . | . | . | .
CCN(CC)c1ccc(/C=C/c2nc3ccccc3s2)cc1 | 7 | 31 | -5 | 123*[fluorescence artefact?] | -7 | -24
N#C/C(=N\Nc1ccccc1)C(=N)N1CCOCC1 | . | 74* | . | . | . | .
Cc1ccc(S(=O)(=O)N2CCOCC2)cc1C(=O)OCC(=O)NC1CCS(=O)(=O)C1 (stereo not given) | . | 7 | . | . | . | .
CCOC(=O)c1[nH]c2cc3c(cc2c1NC(=O)CN1CCc2ccccc2C1)OCO3 | -2 | 8 | 0 | 0 | 2 | 7
CNC(=O)NC(=O)CSc1nc2cc(C(=O)OC)ccc2c(=O)n1-c1ccccc1 | -21 | 11 | -8 | -2 | 21 | -7
COc1cc(C)c(CNc2ccc(OC)c(OC)c2)cc1C | -6 | 7 | 12 | 40* | 6 | 5
Cc1cccc2cc(CN(Cc3nnnn3Cc3ccco3)C3CCCC3)c3nnnn3c12 | -1 | 7 | 8 | 11 | 1 | -22
COc1ccc(OC)c(S(=O)(=O)NCc2ccccc2)c1 | -6 | 7 | -3 | 3 | 6 | -4
O=C(c1ccc([N+](=O)[O-])cc1)N1CCSC1c1ccccc1 (stereo not given) | . | 24* | . | . | . | .
CCOC(=O)c1cc2c(=O)n3ccccc3nc2n(CCOC)c1=NC(=O)c1ccncc1 | -6 | 13 | -3 | -1 | 6 | 10
Cc1sc2nc(COC(=O)CNC(=O)c3ccc(C(C)(C)C)cc3)[nH]c(=O)c2c1C | . | 14 | . | . | . | .
Cn1nnnc1SCC(=O)N1c2ccccc2Sc2ccccc21 | -8 | 5 | 2 | 1 | 8 | 0
COC(=O)c1cccc(NC(=O)CSc2nc3cccnc3n2C)c1 | 5 | 63* | 8 | 11 | -5 | -8
O=C(CSc1nc2ccccc2c(=O)n1Cc1ccco1)N1CCN(c2ccccc2)CC1 | 13 | 45* | 2 | 13 | -13 | 22
COc1cccc(CNC(=O)C(=O)NCC(c2ccco2)N2CCOCC2)c1 (stereo not given) | . | 1 | . | . | . | .
CC1=CS/C(=C(/C#N)C(=O)N2CCCCC2)N1c1ccccc1 | -4 | 33* | 10 | 5 | 4 | -56
CCCCn1c(SCc2nc3ccccc3s2)nc2cc(S(N)(=O)=O)ccc21 | -5 | 40* | 2 | 20 | 5 | 6
Cc1ccc(CC(=O)Nc2ccc(F)c([N+](=O)[O-])c2)cc1 | . | 35* | . | . | . | .
COC(=O)c1sccc1N/N=C/c1cccc(Oc2ccccc2)c1 | . | 18 | . | . | . | .
CC(CCc1ccccc1)NC(=O)c1cccnc1 (stereo not given) | 58* | 5 | 5 | 7 | -58 | 1
CC(C)Sc1oc(-c2ccco2)nc1S(=O)(=O)c1ccccc1 | 7 | 30* | 1 | 12 | -7 | 5
N#CCCN1CCN(S(=O)(=O)c2ccc(S(=O)(=O)NC3CCCC3)cc2)CC1 | -12 | 40* | 1 | 0 | 12 | -1
CC(=O)Nc1ccc(NC(=O)CSCCc2ccccn2)cc1 | 49* | 29 | 3 | 0 | -49 | -7
SMILES | IL1B NFkB inh | Measles CPE | FAK inh | HIV Rev-RRE inh | NFkB transloc pot | IL1B cytotox
O=[N+]([O-])c1ccc(-c2nc(-c3cccs3)c(-c3cccs3)[nH]2)cc1 | -5 | 5 | 12 | 12 | 5 | 9
O=c1cc(O)c2c(=O)n(-c3ccccc3)c3ccccc3c2o1 | -13 | 5 | -9 | 45* | 13 | 2
Cc1nn(Cc2cccc(C(=O)NCC(C)C)c2)c(C)c1Br | 0 | 27* | 1 | 2 | 0 | -14
CCOC(=O)C1CCN(C(=O)c2cccc(Cl)c2)CC1 | -29 | 16 | 0 | 2 | 29 | -18
COCCn1cnc2c1c(=O)n(CC(=O)OCC(=O)NCC(F)(F)F)c(=O)n2Cc1ccccc1 | . | 8 | . | . | . | .
Cc1n[nH]c(=O)nc1N/N=C/c1ccc(O)c([N+](=O)[O-])c1 | . | 6 | . | . | . | .
Cc1ccccc1-c1noc(CCC(=O)NCC2CCCO2)n1 (stereo not given) | -4 | 11 | -4 | 3 | 4 | 84*
CCOC(=O)N1CCN(S(=O)(=O)c2ccc3c(c2)oc(=O)n3C)CC1 | 4 | 3 | -4 | 41* | -4 | 0
O=C(c1ccc(F)cc1)N1CCN(c2cc(=O)[nH]nc2-c2ccccc2)CC1 | 4 | 39* | -4 | 9 | -4 | -17
CCN(CC)S(=O)(=O)c1ccc(OC)c(NC(=S)Nc2ccc(C)c(C)c2)c1 | . | 13 | . | . | . | .
O=C(CN1CCCCC1)Nc1ccc(F)c(Cl)c1 | . | 56* | . | . | . | .
COc1ccc(N2CCN(c3nc(=S)n(-c4ccccc4)c(C)c3C(C)=O)CC2)cc1 | 3 | 3 | 5 | 40* | -3 | -2
CCc1cccc(CC)c1NC(=O)COC(=O)c1cccc(-c2ccc(OC(C)=O)cc2)c1 | . | 1 | . | . | . | .
C/C(Cn1cnc([N+](=O)[O-])n1)=N/NC(=O)COc1c(Cl)cc(Cl)cc1Cl | . | 10 | . | . | . | .
CC1=Nc2nc(N3CCCCC3)c(C#N)c3c4c(nc(c23)N1)N(c1ccc(C(C)C)cc1)C(=O)C4 | . | 6 | . | . | . | .
O=C1CC(c2ccc(F)cc2)Cc2nc(NCC3CCCO3)ncc21 (stereo not given) | 48* | 11 | 1 | 2 | -48 | -8
COc1ccc2nc(C)cc(SCC(=O)O)c2c1 | 40*! | 11 | 7 | 8 | -1 | 18
CSc1nc(SCC(=O)NCc2ccco2)c2c3c(sc2n1)CN(C)CC3 | -26 | 7 | 22* | 14 | 26 | -8
O=C(OCCN1C(=O)c2cccc3c(N4CCOCC4)ccc(c23)C1=O)c1ccccc1Cl | . | 3 | . | . | . | .
CSC1=NC(C)(C)CC2(C)Nc3ccccc3N12 (stereo not given) | . | 18* | . | . | . | .
N#C/C(=C\c1cc(Cl)cc(Cl)c1O)C(=O)NC1CCCCC1 | -7 | 16 | -4 | 45* | 7 | -6
O=C(/C=C/c1ccccc1[N+](=O)[O-])NCc1cccnc1 | . | 21 | . | . | . | .
CC1CC(C)CN(CCCCOc2ccc([N+](=O)[O-])cc2)C1 (stereo not given) | . | 9 | . | . | . | .
CCN(CC)S(=O)(=O)c1ccc(C2=NOC3(C2)N(C)c2ccccc2C3(C)C)cc1 (stereo not given) | . | 38* | . | . | . | .
COc1ccc(C2C(C#N)=C(N)Oc3c2c(-c2ccccc2)nn3-c2ccccc2)c(OC)c1OC (stereo not given) | . | 18 | . | . | . | .
COc1ccccc1NC(=O)/C(=C/c1cccc([N+](=O)[O-])c1)c1ccccc1 | . | 12 | . | . | . | .
CC(Oc1ccc(Cl)cc1Cl)C(=O)Nc1ccncc1 (stereo not given) | 0 | 9 | 6 | 2 | 0 | -24
COc1ccc(OC)c(CNCCNC(=O)c2ccco2)c1 | 2 | 1 | -1 | 5 | -2 | -11
COc1cccc(C(=O)NNC(=S)NC2CCCCC2)c1 | . | 25* | . | . | . | .
COc1ccc(S(=O)(=O)N(CC(N)=O)C2CCCCC2)cc1Cl | -25 | 22 | 0 | 2 | 25 | 93*
